Experimental data from ChEMBL document CHEMBL3393009 (J Med Chem, 2015).
Calls of active or inactive are those of the source. No cut-off for these calls is given here.

Biological target: T1, Tyrosine-protein kinase JAK1 (Homo sapiens, UniProt P23458)
Assay: Inhibition of JAK1 (JH1 domain-catalytic) (unknown origin) at 1 uM
Conditions: not given

T1 sequence (P23458 whole entry, the tested form may be a part): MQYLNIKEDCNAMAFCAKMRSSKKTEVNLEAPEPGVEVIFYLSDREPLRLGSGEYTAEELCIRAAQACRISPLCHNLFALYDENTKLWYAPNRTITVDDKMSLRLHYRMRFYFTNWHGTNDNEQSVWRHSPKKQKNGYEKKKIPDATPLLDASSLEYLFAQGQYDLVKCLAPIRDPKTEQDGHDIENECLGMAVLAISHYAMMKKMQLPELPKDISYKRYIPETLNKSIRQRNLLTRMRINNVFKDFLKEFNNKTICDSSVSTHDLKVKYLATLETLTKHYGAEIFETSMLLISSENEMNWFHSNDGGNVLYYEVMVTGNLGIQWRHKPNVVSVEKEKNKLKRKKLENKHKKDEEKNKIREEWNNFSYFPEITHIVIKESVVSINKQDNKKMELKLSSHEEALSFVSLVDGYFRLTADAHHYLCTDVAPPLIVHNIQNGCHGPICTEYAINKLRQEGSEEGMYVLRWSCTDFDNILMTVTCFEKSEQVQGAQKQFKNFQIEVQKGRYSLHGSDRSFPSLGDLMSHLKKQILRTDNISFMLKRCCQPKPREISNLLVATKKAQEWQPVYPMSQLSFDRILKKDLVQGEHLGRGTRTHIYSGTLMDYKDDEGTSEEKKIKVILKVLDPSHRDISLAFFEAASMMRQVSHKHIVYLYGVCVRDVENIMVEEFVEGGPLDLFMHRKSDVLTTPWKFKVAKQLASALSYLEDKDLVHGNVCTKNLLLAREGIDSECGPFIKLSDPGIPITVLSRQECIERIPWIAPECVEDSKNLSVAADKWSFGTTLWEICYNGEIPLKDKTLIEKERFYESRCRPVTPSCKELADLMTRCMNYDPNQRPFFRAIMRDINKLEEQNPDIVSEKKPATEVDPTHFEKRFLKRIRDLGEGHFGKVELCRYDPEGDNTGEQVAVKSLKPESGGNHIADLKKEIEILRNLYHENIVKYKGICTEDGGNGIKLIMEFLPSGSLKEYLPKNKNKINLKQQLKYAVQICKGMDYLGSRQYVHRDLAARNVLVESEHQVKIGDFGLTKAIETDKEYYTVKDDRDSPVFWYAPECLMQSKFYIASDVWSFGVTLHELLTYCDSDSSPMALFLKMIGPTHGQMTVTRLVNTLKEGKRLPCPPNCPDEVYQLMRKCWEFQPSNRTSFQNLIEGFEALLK

inhibition | Structure (SMILES)
inactive | CN(C)c1ncnc2[nH]cc(-c3cccc(C#N)c3)c12

Biological target: Serine/threonine-protein kinase 26 (Homo sapiens, UniProt Q9P289)
Assay: Inhibition of human recombinant MST4 using Ser/Thr peptide 7 substrate after 60 mins by Z-Lyte assay
Conditions: not given
Summary of the method: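 Z-Lyte FRET assay, final 2 μM Ser/Thr peptide 7, 75 μM ATP, 18 nM kinase. Buffer 50 mM HEPES (pH 7.0 for MST2, 7.5 for MST4), 10 mM MgCl2, 1 mM EGTA, 0.01% Brij-35. Stopped at 45 min (MST2) or 60 min (MST4). Excitation 400 nm, emission 445/520 ratio converted to percent phosphorylation for IC50.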

Serine/threonine-protein kinase 26, sequence (Q9P289 whole entry): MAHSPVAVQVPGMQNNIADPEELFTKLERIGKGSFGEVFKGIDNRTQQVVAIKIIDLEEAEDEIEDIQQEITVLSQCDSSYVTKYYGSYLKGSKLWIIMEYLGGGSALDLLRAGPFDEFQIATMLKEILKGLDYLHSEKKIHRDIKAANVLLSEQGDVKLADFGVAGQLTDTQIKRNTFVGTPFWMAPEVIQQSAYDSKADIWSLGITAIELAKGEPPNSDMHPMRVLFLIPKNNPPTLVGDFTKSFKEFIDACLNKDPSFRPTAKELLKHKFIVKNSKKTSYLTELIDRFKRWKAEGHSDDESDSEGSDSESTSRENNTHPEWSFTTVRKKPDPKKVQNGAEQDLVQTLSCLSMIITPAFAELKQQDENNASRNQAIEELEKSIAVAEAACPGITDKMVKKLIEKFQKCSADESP

IC50 [nM] | Structure (SMILES)
9430 | Cc1nc([C@H]2CN(c3ncnc4[nH]cc(-c5cccc(C#N)c5)c34)CCO2)no1
10200 | N#Cc1cccc(-c2c[nH]c3ncnc(N4CC5CCOC5C4)c23)c1 (stereo not drawn)
> 32000 | Cc1noc(C2CN(c3ncnc4[nH]cc(-c5cccc(C#N)c5)c34)CCO2)n1 (stereo not drawn)
6210 | N#Cc1cccc(-c2c[nH]c3ncnc(N4CCOC(C#N)C4)c23)c1 (stereo not drawn)
1100 | C[C@H]1CN(c2ncnc3[nH]cc(-c4cccc(C#N)c4)c23)CCO1
12100 | Cc1nc([C@@H]2CN(c3ncnc4[nH]cc(-c5cccc(C#N)c5)c34)CCO2)no1

Biological target: Leucine-rich repeat serine/threonine-protein kinase 2 (Homo sapiens, UniProt Q5S007, G2019S)
Assay: Inhibition of GST-tagged truncated human recombinant LRRK2 G2019S mutant using fluorescein-labeled LRRKtide peptide substrate incubated for 90 mins
Conditions: not given
Summary of the method: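 LRRK2 enzyme with fluorescein-LRRKtide in 50 mM HEPES pH 7.5, 3 mM MgCl2, 2 mM DTT, 0.01% Brij35. Final levels: 100 nM LRRKtide, 50 μM ATP, 1.7 μg/mL enzyme. Compound 11-point half-log series, top 32 μM. Reaction at room temperature, 2 h for wild type and 90 min for mutant. Stopped with EDTA plus Tb anti-phospho-ERM. TR-FRET 520/495 ratio read after 1 h. Geometric mean, n ≥ 2.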

Leucine-rich repeat serine/threonine-protein kinase 2 (Homo sapiens, UniProt Q5S007, G2019S), sequence (Q5S007 whole entry G2019S, the tested form may be a part): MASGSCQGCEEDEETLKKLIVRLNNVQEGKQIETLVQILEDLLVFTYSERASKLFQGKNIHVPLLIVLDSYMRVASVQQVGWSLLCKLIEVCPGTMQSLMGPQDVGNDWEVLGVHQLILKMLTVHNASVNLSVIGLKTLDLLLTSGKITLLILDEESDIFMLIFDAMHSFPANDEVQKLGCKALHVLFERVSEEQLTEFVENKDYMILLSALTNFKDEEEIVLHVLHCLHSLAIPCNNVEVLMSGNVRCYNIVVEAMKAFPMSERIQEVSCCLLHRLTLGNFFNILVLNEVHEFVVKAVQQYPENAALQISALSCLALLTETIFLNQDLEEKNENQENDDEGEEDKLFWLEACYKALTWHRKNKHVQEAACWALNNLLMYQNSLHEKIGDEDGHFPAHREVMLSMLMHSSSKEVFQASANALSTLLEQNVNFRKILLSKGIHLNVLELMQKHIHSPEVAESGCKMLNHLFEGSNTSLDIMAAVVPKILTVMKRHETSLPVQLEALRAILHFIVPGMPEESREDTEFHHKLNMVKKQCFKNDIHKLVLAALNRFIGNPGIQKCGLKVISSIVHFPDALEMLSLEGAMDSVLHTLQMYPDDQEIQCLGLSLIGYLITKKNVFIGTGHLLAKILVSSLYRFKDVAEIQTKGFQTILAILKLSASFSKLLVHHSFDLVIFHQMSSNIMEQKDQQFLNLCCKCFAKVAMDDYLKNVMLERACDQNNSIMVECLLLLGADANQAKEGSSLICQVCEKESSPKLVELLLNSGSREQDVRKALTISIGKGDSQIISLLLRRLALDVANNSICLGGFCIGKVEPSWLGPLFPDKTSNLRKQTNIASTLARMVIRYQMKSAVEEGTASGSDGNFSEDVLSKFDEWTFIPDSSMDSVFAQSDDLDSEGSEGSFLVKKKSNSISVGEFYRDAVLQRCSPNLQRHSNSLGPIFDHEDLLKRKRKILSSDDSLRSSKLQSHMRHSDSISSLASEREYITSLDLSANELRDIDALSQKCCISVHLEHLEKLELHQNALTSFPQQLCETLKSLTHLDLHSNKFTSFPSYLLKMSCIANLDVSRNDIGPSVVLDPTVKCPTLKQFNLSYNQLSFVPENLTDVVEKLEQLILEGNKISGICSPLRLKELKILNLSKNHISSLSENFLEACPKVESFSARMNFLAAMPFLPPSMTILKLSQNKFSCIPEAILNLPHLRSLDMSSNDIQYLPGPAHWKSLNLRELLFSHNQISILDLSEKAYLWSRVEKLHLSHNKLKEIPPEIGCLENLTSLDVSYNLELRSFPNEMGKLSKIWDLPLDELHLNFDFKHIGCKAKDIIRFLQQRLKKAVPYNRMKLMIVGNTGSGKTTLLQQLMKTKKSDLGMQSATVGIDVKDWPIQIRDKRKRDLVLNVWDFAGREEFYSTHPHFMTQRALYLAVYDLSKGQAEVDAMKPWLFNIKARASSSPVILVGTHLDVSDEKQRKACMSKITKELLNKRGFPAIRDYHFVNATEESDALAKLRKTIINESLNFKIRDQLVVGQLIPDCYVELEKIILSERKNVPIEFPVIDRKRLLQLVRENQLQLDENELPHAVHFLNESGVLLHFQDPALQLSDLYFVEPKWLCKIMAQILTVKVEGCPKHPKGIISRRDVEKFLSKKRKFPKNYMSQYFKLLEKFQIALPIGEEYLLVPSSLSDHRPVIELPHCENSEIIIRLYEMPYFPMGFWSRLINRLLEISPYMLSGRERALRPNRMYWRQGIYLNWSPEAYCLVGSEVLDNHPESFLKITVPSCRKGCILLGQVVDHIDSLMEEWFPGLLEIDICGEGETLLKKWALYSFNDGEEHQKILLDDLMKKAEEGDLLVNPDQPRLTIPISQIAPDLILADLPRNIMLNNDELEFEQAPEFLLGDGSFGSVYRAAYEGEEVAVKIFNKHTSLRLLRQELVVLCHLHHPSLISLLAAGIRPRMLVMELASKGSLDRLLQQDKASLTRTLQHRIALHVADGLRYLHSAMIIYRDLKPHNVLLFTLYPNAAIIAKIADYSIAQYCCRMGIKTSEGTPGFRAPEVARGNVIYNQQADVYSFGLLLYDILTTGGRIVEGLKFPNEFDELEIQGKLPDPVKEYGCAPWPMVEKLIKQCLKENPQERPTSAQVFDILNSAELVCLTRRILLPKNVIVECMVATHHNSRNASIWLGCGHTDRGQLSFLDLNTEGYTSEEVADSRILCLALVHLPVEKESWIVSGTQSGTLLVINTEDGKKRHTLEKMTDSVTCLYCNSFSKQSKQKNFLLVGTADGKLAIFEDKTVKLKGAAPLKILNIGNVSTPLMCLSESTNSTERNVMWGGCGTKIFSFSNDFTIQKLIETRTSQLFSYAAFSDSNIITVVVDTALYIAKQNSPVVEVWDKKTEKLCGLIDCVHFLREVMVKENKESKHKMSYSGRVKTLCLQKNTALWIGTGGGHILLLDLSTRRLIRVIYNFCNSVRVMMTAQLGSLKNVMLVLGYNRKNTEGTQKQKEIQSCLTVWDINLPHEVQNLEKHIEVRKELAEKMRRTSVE

IC50 [nM] | Structure (SMILES)
920 | N#Cc1cc(-c2c[nH]c3ncnc(N4CCOCC4)c23)ccc1F
49 | C[C@H]1CCCN(c2ncnc3[nH]cc(-c4cccc(C#N)c4)c23)C1
688 | N#Cc1cc(F)cc(-c2c[nH]c3ncnc(N4CCOCC4)c23)c1
4510 | N#Cc1cc(-c2c[nH]c3ncnc(N4CCOCC4)c23)ccn1
6600 | N#Cc1cncc(-c2c[nH]c3ncnc(N4CCOCC4)c23)c1
325 | N#Cc1cccc(-c2c[nH]c3ncnc(N4CCC4)c23)c1
950 | COC1CCN(c2ncnc3[nH]cc(-c4cccc(C#N)c4)c23)CC1

The next lines start with the molecule.

Structure (SMILES) | IC50 [nM]
CN1CCN(c2ncnc3[nH]cc(-c4cccc(C#N)c4)c23)CC1 | 5220
N#Cc1cccc(-c2c[nH]c3ncnc(N4CCOCC4)c23)c1F | 9
C[C@@H]1CCCN(c2ncnc3[nH]cc(-c4cccc(C#N)c4)c23)C1 | 171
CCN(CC)c1ncnc2[nH]cc(-c3cccc(C#N)c3)c12 | 151

Biological target: T2, Serine/threonine-protein kinase 3 (Homo sapiens, UniProt Q13188)
T2 sequence (Q13188 whole entry): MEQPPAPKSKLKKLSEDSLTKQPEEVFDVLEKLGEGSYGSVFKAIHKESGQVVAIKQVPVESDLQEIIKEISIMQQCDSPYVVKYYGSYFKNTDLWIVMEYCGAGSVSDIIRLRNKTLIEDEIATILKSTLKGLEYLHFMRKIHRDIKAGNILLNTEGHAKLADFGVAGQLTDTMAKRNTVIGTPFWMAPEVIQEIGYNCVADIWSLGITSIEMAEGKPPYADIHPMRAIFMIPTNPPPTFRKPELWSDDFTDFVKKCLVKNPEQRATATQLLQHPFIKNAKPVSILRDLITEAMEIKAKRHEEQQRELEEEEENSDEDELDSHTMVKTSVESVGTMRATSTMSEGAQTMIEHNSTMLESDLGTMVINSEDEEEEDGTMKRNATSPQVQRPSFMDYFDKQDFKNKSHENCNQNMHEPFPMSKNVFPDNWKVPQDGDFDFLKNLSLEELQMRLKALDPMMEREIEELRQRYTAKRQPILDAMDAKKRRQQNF
Assay: Inhibition of human recombinant MST2 using Ser/Thr peptide 7 substrate after 45 mins by Z-Lyte assay
Conditions: not given

IC50 [nM] | Structure (SMILES)
3240 | Cc1nc([C@H]2CN(c3ncnc4[nH]cc(-c5cccc(C#N)c5)c34)CCO2)no1
2390 | Cc1noc(C2CN(c3ncnc4[nH]cc(-c5cccc(C#N)c5)c34)CCO2)n1 (stereo not drawn)
288 | N#Cc1cccc(-c2c[nH]c3ncnc(N4CCOC(C#N)C4)c23)c1 (stereo not drawn)
179 | C[C@H]1CN(c2ncnc3[nH]cc(-c4cccc(C#N)c4)c23)CCO1
795 | Cc1nc([C@@H]2CN(c3ncnc4[nH]cc(-c5cccc(C#N)c5)c34)CCO2)no1

Biological target: T3, Leucine-rich repeat serine/threonine-protein kinase 2 (Homo sapiens, UniProt Q5S007)
Assay: Inhibition of LRRK2 in human PBMCs by ActivX KiNativ method
Conditions: not given

T3 sequence (Q5S007 whole entry): as the sequence (Q5S007 whole entry G2019S, the tested form may be a part) above, with S2019G counted along it

IC50 [nM] | Structure (SMILES)
42 | CN(C)c1ncnc2[nH]cc(-c3cccc(C#N)c3)c12

Biological target: T3, Leucine-rich repeat serine/threonine-protein kinase 2
Assay: Inhibition of full length LRRK2 (unknown origin) expressed in HEK293 cells assessed as reduction in S935 phosphorylation incubated for 90 mins by ELISA method
Type: cell-based
Conditions: not given

IC50 [nM] | Structure (SMILES)
2460 | N#Cc1cc(-c2c[nH]c3ncnc(N4CCOCC4)c23)ccc1F
210 | C[C@H]1CCCN(c2ncnc3[nH]cc(-c4cccc(C#N)c4)c23)C1
2080 | N#Cc1cc(F)cc(-c2c[nH]c3ncnc(N4CCOCC4)c23)c1
7690 | N#Cc1cccc(-c2c[nH]c3ncnc(N4CCC4)c23)c1

The remaining lines, values behind:

Structure (SMILES) | IC50 [nM]
N#Cc1cccc(-c2c[nH]c3ncnc(N4CCOCC4)c23)c1F | 20
C[C@@H]1CCCN(c2ncnc3[nH]cc(-c4cccc(C#N)c4)c23)C1 | 1580
CN(C)c1ncnc2[nH]cc(-c3cccc(C#N)c3)c12 | 89
Cc1noc(C2CN(c3ncnc4[nH]cc(-c5cccc(C#N)c5)c34)CCO2)n1 (stereo not drawn) | 390
CCN(CC)c1ncnc2[nH]cc(-c3cccc(C#N)c3)c12 | 443
N#Cc1cccc(-c2c[nH]c3ncnc(N4CCOC(C#N)C4)c23)c1 (stereo not drawn) | 1330
C[C@H]1CN(c2ncnc3[nH]cc(-c4cccc(C#N)c4)c23)CCO1 | 122

Biological target: T4, Tyrosine-protein kinase JAK3 (Homo sapiens, UniProt P52333)
T4 sequence (P52333 whole entry): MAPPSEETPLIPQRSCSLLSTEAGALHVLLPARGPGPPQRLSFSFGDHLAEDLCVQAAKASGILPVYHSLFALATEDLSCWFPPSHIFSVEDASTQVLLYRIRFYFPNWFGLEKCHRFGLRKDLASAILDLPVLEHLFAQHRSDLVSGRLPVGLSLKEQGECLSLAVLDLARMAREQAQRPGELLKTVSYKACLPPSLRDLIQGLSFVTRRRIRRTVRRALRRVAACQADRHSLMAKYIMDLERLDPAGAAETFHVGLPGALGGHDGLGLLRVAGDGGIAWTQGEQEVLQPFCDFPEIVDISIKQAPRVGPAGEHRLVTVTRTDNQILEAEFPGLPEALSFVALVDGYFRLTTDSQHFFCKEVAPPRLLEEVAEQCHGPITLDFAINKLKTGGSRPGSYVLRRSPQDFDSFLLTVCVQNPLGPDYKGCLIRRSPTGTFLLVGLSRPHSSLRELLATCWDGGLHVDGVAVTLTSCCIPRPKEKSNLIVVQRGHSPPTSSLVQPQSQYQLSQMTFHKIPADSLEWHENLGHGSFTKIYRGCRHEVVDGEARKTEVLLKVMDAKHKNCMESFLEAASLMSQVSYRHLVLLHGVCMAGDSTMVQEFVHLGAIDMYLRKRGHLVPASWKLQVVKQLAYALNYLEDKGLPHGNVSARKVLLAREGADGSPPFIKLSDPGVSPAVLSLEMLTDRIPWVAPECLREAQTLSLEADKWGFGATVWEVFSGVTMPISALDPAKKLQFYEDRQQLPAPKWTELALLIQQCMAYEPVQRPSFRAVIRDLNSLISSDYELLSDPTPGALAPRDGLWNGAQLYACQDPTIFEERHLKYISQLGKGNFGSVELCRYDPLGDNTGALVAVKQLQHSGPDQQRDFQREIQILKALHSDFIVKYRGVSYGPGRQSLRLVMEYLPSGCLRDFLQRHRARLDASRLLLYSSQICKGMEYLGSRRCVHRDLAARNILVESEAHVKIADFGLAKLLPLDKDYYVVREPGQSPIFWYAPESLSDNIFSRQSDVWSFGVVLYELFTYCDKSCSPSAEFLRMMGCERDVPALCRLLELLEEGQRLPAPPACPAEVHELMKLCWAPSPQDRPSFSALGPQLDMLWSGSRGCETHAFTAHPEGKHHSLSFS
Assay: Inhibition of JAK3 (unknown origin)
Conditions: not given

IC50 [nM] | Structure (SMILES)
54 | C[C@H]1CCCN(c2ncnc3[nH]cc(-c4cccc(C#N)c4)c23)C1

Tested on: not listed separately
Assay: Clearance in human liver microsomes
Type: ADME
Conditions: read-out: CLH
Summary of the method: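 Human liver microsomal clearance.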

CLint scaled [mL/min/kg] | Structure (SMILES)
44 | N#Cc1cc(-c2c[nH]c3ncnc(N4CCOCC4)c23)ccc1F
220 | C[C@H]1CCCN(c2ncnc3[nH]cc(-c4cccc(C#N)c4)c23)C1
24 | N#Cc1cc(F)cc(-c2c[nH]c3ncnc(N4CCOCC4)c23)c1
< 8 | N#Cc1cc(-c2c[nH]c3ncnc(N4CCOCC4)c23)ccn1
9 | N#Cc1cncc(-c2c[nH]c3ncnc(N4CCOCC4)c23)c1
21 | N#Cc1cccc(-c2c[nH]c3ncnc(N4CCC4)c23)c1
82 | Cc1nc([C@@H]2CN(c3ncnc4[nH]cc(-c5cccc(C#N)c5)c34)CCO2)no1

Further lines, the molecule ahead of its results:

Structure (SMILES) | CLint scaled [mL/min/kg]
CN1CCN(c2ncnc3[nH]cc(-c4cccc(C#N)c4)c23)CC1 | 20
N#Cc1cccc(-c2c[nH]c3ncnc(N4CCOCC4)c23)c1F | 36
C[C@@H]1CCCN(c2ncnc3[nH]cc(-c4cccc(C#N)c4)c23)C1 | 204
Cc1nc([C@H]2CN(c3ncnc4[nH]cc(-c5cccc(C#N)c5)c34)CCO2)no1 | 63
CN(C)c1ncnc2[nH]cc(-c3cccc(C#N)c3)c12 | 70
N#Cc1cccc(-c2c[nH]c3ncnc(N4CC5CCOC5C4)c23)c1 (stereo not drawn) | 57
Cc1noc(C2CN(c3ncnc4[nH]cc(-c5cccc(C#N)c5)c34)CCO2)n1 (stereo not drawn) | 58
CCN(CC)c1ncnc2[nH]cc(-c3cccc(C#N)c3)c12 | 114
N#Cc1cccc(-c2c[nH]c3ncnc(N4CCOC(C#N)C4)c23)c1 (stereo not drawn) | 28
C[C@H]1CN(c2ncnc3[nH]cc(-c4cccc(C#N)c4)c23)CCO1 | 53

Biological target: T5, Tyrosine-protein kinase JAK2 (Homo sapiens, UniProt O60674)
Assay: Inhibition of JAK2 (unknown origin)
Conditions: not given

IC50 [nM] | Structure (SMILES)
575 | C[C@H]1CCCN(c2ncnc3[nH]cc(-c4cccc(C#N)c4)c23)C1

Biological target: T1, Tyrosine-protein kinase JAK1
Assay: Inhibition of JAK1 (JH2 domain-pseudokinase) (unknown origin) at 1 uM
Conditions: not given

inhibition | Structure (SMILES)
inactive | CN(C)c1ncnc2[nH]cc(-c3cccc(C#N)c3)c12

Biological target: T1, Tyrosine-protein kinase JAK1
Assay: Inhibition of JAK1 (unknown origin)
Conditions: not given

IC50 [nM] | Structure (SMILES)
1620 | C[C@H]1CCCN(c2ncnc3[nH]cc(-c4cccc(C#N)c4)c23)C1

Biological target: T3, Leucine-rich repeat serine/threonine-protein kinase 2
Assay: Inhibition of GST-tagged truncated human recombinant LRRK2 using fluorescein-labeled LRRKtide peptide substrate incubated for 2 hrs
Conditions: not given

IC50 [nM] | Structure (SMILES)
117 | N#Cc1cc(-c2c[nH]c3ncnc(N4CCOCC4)c23)ccc1F
80 | N#Cc1cc(F)cc(-c2c[nH]c3ncnc(N4CCOCC4)c23)c1
686 | N#Cc1cc(-c2c[nH]c3ncnc(N4CCOCC4)c23)ccn1
2240 | N#Cc1cncc(-c2c[nH]c3ncnc(N4CCOCC4)c23)c1
115 | N#Cc1cccc(-c2c[nH]c3ncnc(N4CCC4)c23)c1
393 | COC1CCN(c2ncnc3[nH]cc(-c4cccc(C#N)c4)c23)CC1

The remaining lines, values behind:

Structure (SMILES) | IC50 [nM]
CN1CCN(c2ncnc3[nH]cc(-c4cccc(C#N)c4)c23)CC1 | 1830
N#Cc1cccc(-c2c[nH]c3ncnc(N4CCOCC4)c23)c1F | 3
C[C@@H]1CCCN(c2ncnc3[nH]cc(-c4cccc(C#N)c4)c23)C1 | 69
CCN(CC)c1ncnc2[nH]cc(-c3cccc(C#N)c3)c12 | 20

Biological target: T5, Tyrosine-protein kinase JAK2
Assay: Inhibition of JAK2 (JH1 domain-catalytic) (unknown origin) at 1 uM
Conditions: not given

inhibition | Structure (SMILES)
inactive | CN(C)c1ncnc2[nH]cc(-c3cccc(C#N)c3)c12

Biological target: T6, Tyrosine-protein kinase JAK3 (Homo sapiens) (UniProt P52333)
T6 sequence (whole entry): T4 sequence (P52333 whole entry)
Assay: Inhibition of JAK3 (JH1 domain-catalytic) (unknown origin) at 1 uM
Conditions: not given

inhibition | Structure (SMILES)
inactive | CN(C)c1ncnc2[nH]cc(-c3cccc(C#N)c3)c12
